Experimental data published in PMC3700807 (Planta medica, 2011).

Assays:
[1] = system: Cryptococcus neoformans (ATCC 90113); test: Antimicrobial susceptibility assay, C. neoformans; type: cell-based; details: highest test concentration 20 μg/mL
Method in brief: (§1)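 Yeasts were tested by a modified CLSI broth-dilution method, with growth monitored by optical density. Amphotericin B was the drug control in each assay. IC50 (50% inhibition vs controls) was curve-fitted from duplicate readings. MIC is the lowest concentration allowing no detectable growth. For MFC, 5 μL from each clear well was plated on agar and incubated until growth was seen.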

[2] = system: Staphylococcus aureus (ATCC 29213); test: Antimicrobial susceptibility assay, S. aureus; type: cell-based; details: highest test concentration 20 μg/mL
Method in brief: (§2)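 Bacteria were tested by a modified CLSI broth-dilution method, with growth read as optical density. Ciprofloxacin was the drug control in each assay. IC50 (50% inhibition relative to controls) was fitted from duplicate readings. MIC is the lowest concentration with no detectable growth. For MBC, 5 μL from each clear well was transferred to agar and incubated until growth appeared.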

VERO cells = test: Cytotoxicity to VERO cells; type: cell-based
C. krusei (ATCC 6258) = test: Antimicrobial susceptibility assay, C. krusei; type: cell-based; details: highest test concentration 20 μg/mL
Method in brief: as §1

[3] = system: Candida albicans (ATCC 90028); test: Antimicrobial susceptibility assay, C. albicans; type: cell-based; details: highest test concentration 20 μg/mL
Method in brief: as §1

Transformed THP1 cells = test: Cytotoxicity to PMA transformed THP1 cells; type: cell-based
[4] = system: Mycobacterium intracellulare (ATCC 23068); test: Antimicrobial susceptibility assay, M. intracellulare; type: cell-based; details: highest test concentration 20 μg/mL
Method in brief: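 Mycobacterium intracellulare (ATCC 23068) was tested by a modified broth susceptibility method, with growth detected in medium containing 5% Alamar Blue. IC50 was fitted against untreated controls from duplicate readings. MIC was taken as the lowest concentration with no detectable growth. For MBC, clear wells were subcultured onto agar and incubated until growth appeared. Ciprofloxacin was included as the drug control in each assay.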

[5] = system: Leishmania donovani amastigotes in THP1 macrophage cultures; test: Antileishmanial macrophage-amastigote assay; type: cell-based; details: amastigotes in THP1 macrophage cultures; mean ± S.D. of three observations
[6] = system: Plasmodium falciparum D6 (chloroquine-sensitive clone); test: In vitro antiplasmodial assay; type: cell-based; details: chloroquine-sensitive clone D6
[7] = system: Leishmania donovani axenic amastigotes; test: Antileishmanial assay, axenic amastigotes; type: cell-based; details: 37 °C, 72 hours; mean ± S.D. of three observations
[8] = system: Aspergillus fumigatus (ATCC 204305); test: Antimicrobial susceptibility assay, A. fumigatus; type: cell-based; details: highest test concentration 20 μg/mL
Method in brief: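 Broth-dilution susceptibility test in medium with 5% Alamar Blue for growth detection. Amphotericin B was the drug control in each assay. IC50 (50% inhibition vs controls) was curve-fitted from duplicate readings. MIC is the lowest concentration with no detectable growth. For MFC, 5 μL from each clear well was moved to agar and incubated until growth appeared.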

[9] = system: methicillin-resistant S aureus (MRSA, ATCC 33591); test: Antimicrobial susceptibility assay, MRSA; type: cell-based, Staphylococcus aureus; details: highest test concentration 20 μg/mL
Method in brief: as §2

[10] = system: Leishmania donovani promastigotes; test: Antileishmanial assay, promastigotes; type: cell-based; details: 26 °C, 72 hours; mean ± S.D. of three observations
[11] = system: Plasmodium falciparum W2 (chloroquine-resistant clone); test: In vitro antiplasmodial assay; type: cell-based; details: chloroquine-resistant clone W2
C. glabrata (ATCC 90030) = test: Antimicrobial susceptibility assay, C. glabrata; type: cell-based; details: highest test concentration 20 μg/mL
Method in brief: as §1

SMILES: C[C@@H]1N[C@H](CCCCCCCCCCc2cc(CCCCCCCCCC[C@@H]3CC[C@H](O)[C@H](C)N3)c3[n+](c2)CCC3)CC[C@@H]1O [Compound 7, juliprosine]
- C. neoformans IC50 [1]: 0.17 µg/mL
- C. neoformans MFC [1]: 0.63 µg/mL
- C. neoformans MIC [1]: 0.63 µg/mL
- S. aureus IC50 [2]: 3.0 µg/mL
- S. aureus MBC [2]: 10 µg/mL
- S. aureus MIC [2]: 5.0 µg/mL
- VERO IC50 (VERO cells): >23.8 µg/mL
- C. krusei IC50 (C. krusei (ATCC 6258)): -/-/- ((-) = Not active at the highest test concentration of 20 μg/mL)
- C. krusei MFC (C. krusei (ATCC 6258)): -/-/- ((-) = Not active at the highest test concentration of 20 μg/mL)
- C. krusei MIC (C. krusei (ATCC 6258)): -/-/- ((-) = Not active at the highest test concentration of 20 μg/mL)
- C. albicans IC50 [3]: -/-/- ((-) = Not active at the highest test concentration of 20 μg/mL)
- C. albicans MFC [3]: -/-/- ((-) = Not active at the highest test concentration of 20 μg/mL)
- C. albicans MIC [3]: -/-/- ((-) = Not active at the highest test concentration of 20 μg/mL)
- Cytotoxicity (Transformed THP1 cells) IC50 (Transformed THP1 cells): 19.5 ± 1.0 µg/mL
- Cytotoxicity (Transformed THP1 cells) IC90 (Transformed THP1 cells): >20 µg/mL
- M. intracellulare IC50 [4]: 0.80 µg/mL
- M. intracellulare MBC [4]: 5 µg/mL
- M. intracellulare MIC [4]: 1.25 µg/mL
- Leishmania donovani Macrophage-Amastigotes IC50 [5]: 3.08 ± 0.43 µg/mL
- Leishmania donovani Macrophage-Amastigotes IC90 [5]: 7.89 ± 1.91 µg/mL
- P. falciparum D6 IC50 [6]: 0.17 ± 0.035 µg/mL
- Leishmania donovani Axenic Amastigotes IC50 [7]: 2.58 ± 0.37 µg/mL
- Leishmania donovani Axenic Amastigotes IC90 [7]: 29.8 ± 4.3 µg/mL
- A. fumigatus IC50 [8]: -/-/- ((-) = Not active at the highest test concentration of 20 μg/mL)
- A. fumigatus MFC [8]: -/-/- ((-) = Not active at the highest test concentration of 20 μg/mL)
- A. fumigatus MIC [8]: -/-/- ((-) = Not active at the highest test concentration of 20 μg/mL)
- MRSA IC50 [9]: 3.03 µg/mL
- MRSA MBC [9]: 10 µg/mL
- MRSA MIC [9]: 5.0 µg/mL
- Leishmania donovani Promastigotes IC50 [10]: 1.38 ± 0.23 µg/mL
- Leishmania donovani Promastigotes IC90 [10]: 5.85 ± 0.72 µg/mL
- P. falciparum W2 IC50 [11]: 0.15 ± 0.06 µg/mL
- C. glabrata IC50 (C. glabrata (ATCC 90030)): -/-/- ((-) = Not active at the highest test concentration of 20 μg/mL)
- C. glabrata MFC (C. glabrata (ATCC 90030)): -/-/- ((-) = Not active at the highest test concentration of 20 μg/mL)
- C. glabrata MIC (C. glabrata (ATCC 90030)): -/-/- ((-) = Not active at the highest test concentration of 20 μg/mL)
